We go through 9 molecules from ChEMBL document CHEMBL1649514, “AmpDI is involved in expression of the chromosomal L1 and L2 beta-lactamases of Stenotrophomonas maltophilia” (2009).

What all share (format): functional
In experiment [1] the test system is Stenotrophomonas maltophilia. Kind of experiment: Antimicrobial activity against ampD2-deficient Stenotrophomonas maltophilia KJ by twofold serial agar dilution method. A digest of the protocol:
(§1)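 MICs by standard twofold serial agar dilution following CLSI guidelines, done in triplicate. Strains were wild-type clinical isolate KJ, which produces L1 and L2 β-lactamases, and its isogenic ampDI, ampDII and ampDI/ampDII deletion mutants. For cefepime, imipenem and meropenem, MICs were instead read from Etest strips per the manufacturer's instructions.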
Background: In agar dilution the substance is mixed into plates at graded concentrations.

The test system of experiment [2] is Stenotrophomonas maltophilia. Briefly: Antimicrobial activity against Stenotrophomonas maltophilia KJ by twofold serial agar dilution method. In a few lines:
as §1

Experiment [3] concerns Stenotrophomonas maltophilia. Briefly: Antimicrobial activity against ampD1-, ampD2-deficient Stenotrophomonas maltophilia KJ by twofold serial agar dilution method. A digest of the protocol:
as §1

The test system of experiment [4] is Stenotrophomonas maltophilia. Briefly: Antimicrobial activity against ampD1-deficient Stenotrophomonas maltophilia KJ by twofold serial agar dilution method. In a few lines: as §1

Each structure is given as a SMILES string. ≈ marks a conversion by molar mass, not a printed value.

In the case of `CCN1CCN(C(=O)N[C@@H](C(=O)N[C@@H]2C(=O)N3[C@@H]2SC(C)(C)[C@@H]3C(=O)O)c2ccccc2)C(=O)C1=O` [PIPERACILLIN], the MIC in experiment [1], in experiment [2], in experiment [3] and in experiment [4] was 1020 µg/mL (≈ 1980 µM) throughout.
Turning to `C[C@H]1[C@H](NC(=O)/C(=N\OC(C)(C)C(=O)O)c2csc(N)n2)C(=O)N1S(=O)(=O)O` [AZTREONAM], the MIC in experiment [1], in experiment [2], in experiment [3] and in experiment [4] was > 2050 µg/mL each time.
`CC1(C)S[C@@H]2[C@H](NC(=O)C(C(=O)O)c3ccccc3)C(=O)N2[C@H]1C(=O)O` (stereo partly specified) [CARBENICILLIN]: the MIC in experiment [1], in experiment [2], in experiment [3] and in experiment [4] was 1020 µg/mL (≈ 2710 µM) throughout.
With `CO/N=C(\C(=O)N[C@@H]1C(=O)N2C(C(=O)O)=C(COC(N)=O)CS[C@H]12)c1ccco1` [CEFUROXIME], the MIC in experiment [1], in experiment [2], in experiment [3] and in experiment [4] was 2050 µg/mL (≈ 4830 µM) in each case.
Consider `C[C@@H](O)[C@H]1C(=O)N2C(C(=O)O)=C(S[C@@H]3CN[C@H](C(=O)N(C)C)C3)[C@H](C)[C@H]12` [MEROPENEM], for which the minimal inhibitory concentration (MIC) in experiment [1], in experiment [2], in experiment [3] and in experiment [4] was > 32 µg/mL each time.
Turning to `C[C@@H](O)[C@H]1C(=O)N2C(C(=O)O)=C(SCCNC=N)C[C@H]12` [IMIPENEM ANHYDROUS], the MIC in experiment [1], in experiment [2], in experiment [3] and in experiment [4] was > 32 µg/mL throughout.
On to `CO/N=C(\C(=O)N[C@@H]1C(=O)N2C(C(=O)[O-])=C(C[N+]3(C)CCCC3)CS[C@H]12)c1csc(N)n1` [CEFEPIME], for which the minimal inhibitory concentration (MIC) (as a rule, the lowest concentration that inhibits growth of the organism) in experiment [1] amounted to 64 µg/mL (≈ 133 µM); in experiment [2] it was 64 µg/mL (≈ 133 µM); in experiment [3] it was 96 µg/mL (≈ 200 µM); in experiment [4] it was 96 µg/mL (≈ 200 µM).
Consider `CO[C@@]1(NC(=O)Cc2cccs2)C(=O)N2C(C(=O)O)=C(COC(N)=O)CS[C@@H]21` [CEFOXITIN], for which the MIC in experiment [1], in experiment [2], in experiment [3] and in experiment [4] was 1020 µg/mL (≈ 2400 µM) throughout.
Regarding `CO/N=C(\C(=O)N[C@@H]1C(=O)N2C(C(=O)O)=C(CSc3nc(=O)c(O)nn3C)CS[C@H]12)c1csc(N)n1` [CEFTRIAXONE], the MIC in experiment [1], in experiment [2], in experiment [3] and in experiment [4] was 256 µg/mL (≈ 462 µM) in each case.
